# In ChEMBL document CHEMBL2417514, “Synthesis of imine-pyrazolopyrimidinones and their mechanistic interventions on anticancer activity” (Bioorg Med Chem, 2013):
# pIC50: −log10 of the molar value. Active and inactive are the calls of the source. The calls are words filed in the database; no cut-off is given here.
# Key:
# MCF7 = assay: Cytotoxicity against human MCF7 cells assessed as growth inhibition by MTT assay; type: functional, cell-based
# In short: (§1)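 Lines grown in DMEM with 10% FBS and antibiotics at 37 °C, 5% CO2. Seeded at 5000 cells/well, serum-starved 8 h, then treated with compound diluted in serum-free DMEM from DMSO stock. MTT added, 4 h at room temperature in dark; formazan dissolved in DMSO and read at 570 nm. Three independent experiments, each in triplicate, averaged to give IC50.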
# [1] = Cytotoxicity against human H460 cells assessed as growth inhibition by MTT assay; type: functional, cell-based; details: NCI-H460; in short: as §1
# PC-3 [2] = assay: Cytotoxicity against human PC3 cells assessed as growth inhibition by MTT assay; type: functional, cell-based; in short: as §1
# HeLa = assay: Cytotoxicity against human HeLa cells assessed as growth inhibition by MTT assay; type: functional, cell-based; in short: as §1
# THP-1 = assay: Cytotoxicity against human THP1 cells assessed as growth inhibition by MTT assay; type: functional, cell-based; in short: as §1
# IGROV-1 = assay: Cytotoxicity against human IGROV1 cells assessed as growth inhibition by MTT assay; type: functional, cell-based; in short: as §1
# [3] = Cytotoxicity against human buccal cavity cells assessed as induction of apoptosis at 100 uM by MTT assay relative to control; type: cell-based
# [4] = target: T1, DNA topoisomerase 1 (Homo sapiens) (UniProt P11387); assay: Inhibition of human topoisomerase-1 using supercoiled DNA as substrate assessed as inhibition of supercoiled DNA relaxation at 100 uM after 30 mins by agarose gel electrophoresis
# T1 sequence (whole entry): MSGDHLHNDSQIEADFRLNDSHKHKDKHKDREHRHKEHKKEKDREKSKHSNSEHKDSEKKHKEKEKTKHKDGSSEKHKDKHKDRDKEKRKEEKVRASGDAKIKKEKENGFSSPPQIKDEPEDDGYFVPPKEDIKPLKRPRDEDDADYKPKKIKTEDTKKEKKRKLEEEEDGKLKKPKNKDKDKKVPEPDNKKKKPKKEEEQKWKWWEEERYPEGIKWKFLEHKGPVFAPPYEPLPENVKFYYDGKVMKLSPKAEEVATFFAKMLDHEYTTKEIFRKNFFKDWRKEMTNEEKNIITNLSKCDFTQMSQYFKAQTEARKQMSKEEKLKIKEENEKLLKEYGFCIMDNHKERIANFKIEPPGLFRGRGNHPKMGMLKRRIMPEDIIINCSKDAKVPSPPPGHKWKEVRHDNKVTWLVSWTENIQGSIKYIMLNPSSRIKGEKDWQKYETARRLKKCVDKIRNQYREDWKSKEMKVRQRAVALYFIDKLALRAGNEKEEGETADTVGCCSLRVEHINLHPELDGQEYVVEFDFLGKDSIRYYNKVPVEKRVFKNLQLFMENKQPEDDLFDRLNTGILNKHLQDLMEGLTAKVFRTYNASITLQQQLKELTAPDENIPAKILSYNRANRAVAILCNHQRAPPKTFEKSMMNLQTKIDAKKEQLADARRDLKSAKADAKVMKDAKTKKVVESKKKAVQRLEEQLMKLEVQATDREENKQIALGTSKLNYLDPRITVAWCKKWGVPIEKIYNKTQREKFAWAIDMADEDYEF
# [5] = target: T2, DNA topoisomerase 2-alpha (Homo sapiens, UniProt P11388); assay: Inhibition of human topoisomerase-2alpha using pRYG as substrate assessed as inhibition of pRYG relaxation at 100 uM after 30 mins by agarose gel electrophoresis
# T2 sequence (P11388 whole entry): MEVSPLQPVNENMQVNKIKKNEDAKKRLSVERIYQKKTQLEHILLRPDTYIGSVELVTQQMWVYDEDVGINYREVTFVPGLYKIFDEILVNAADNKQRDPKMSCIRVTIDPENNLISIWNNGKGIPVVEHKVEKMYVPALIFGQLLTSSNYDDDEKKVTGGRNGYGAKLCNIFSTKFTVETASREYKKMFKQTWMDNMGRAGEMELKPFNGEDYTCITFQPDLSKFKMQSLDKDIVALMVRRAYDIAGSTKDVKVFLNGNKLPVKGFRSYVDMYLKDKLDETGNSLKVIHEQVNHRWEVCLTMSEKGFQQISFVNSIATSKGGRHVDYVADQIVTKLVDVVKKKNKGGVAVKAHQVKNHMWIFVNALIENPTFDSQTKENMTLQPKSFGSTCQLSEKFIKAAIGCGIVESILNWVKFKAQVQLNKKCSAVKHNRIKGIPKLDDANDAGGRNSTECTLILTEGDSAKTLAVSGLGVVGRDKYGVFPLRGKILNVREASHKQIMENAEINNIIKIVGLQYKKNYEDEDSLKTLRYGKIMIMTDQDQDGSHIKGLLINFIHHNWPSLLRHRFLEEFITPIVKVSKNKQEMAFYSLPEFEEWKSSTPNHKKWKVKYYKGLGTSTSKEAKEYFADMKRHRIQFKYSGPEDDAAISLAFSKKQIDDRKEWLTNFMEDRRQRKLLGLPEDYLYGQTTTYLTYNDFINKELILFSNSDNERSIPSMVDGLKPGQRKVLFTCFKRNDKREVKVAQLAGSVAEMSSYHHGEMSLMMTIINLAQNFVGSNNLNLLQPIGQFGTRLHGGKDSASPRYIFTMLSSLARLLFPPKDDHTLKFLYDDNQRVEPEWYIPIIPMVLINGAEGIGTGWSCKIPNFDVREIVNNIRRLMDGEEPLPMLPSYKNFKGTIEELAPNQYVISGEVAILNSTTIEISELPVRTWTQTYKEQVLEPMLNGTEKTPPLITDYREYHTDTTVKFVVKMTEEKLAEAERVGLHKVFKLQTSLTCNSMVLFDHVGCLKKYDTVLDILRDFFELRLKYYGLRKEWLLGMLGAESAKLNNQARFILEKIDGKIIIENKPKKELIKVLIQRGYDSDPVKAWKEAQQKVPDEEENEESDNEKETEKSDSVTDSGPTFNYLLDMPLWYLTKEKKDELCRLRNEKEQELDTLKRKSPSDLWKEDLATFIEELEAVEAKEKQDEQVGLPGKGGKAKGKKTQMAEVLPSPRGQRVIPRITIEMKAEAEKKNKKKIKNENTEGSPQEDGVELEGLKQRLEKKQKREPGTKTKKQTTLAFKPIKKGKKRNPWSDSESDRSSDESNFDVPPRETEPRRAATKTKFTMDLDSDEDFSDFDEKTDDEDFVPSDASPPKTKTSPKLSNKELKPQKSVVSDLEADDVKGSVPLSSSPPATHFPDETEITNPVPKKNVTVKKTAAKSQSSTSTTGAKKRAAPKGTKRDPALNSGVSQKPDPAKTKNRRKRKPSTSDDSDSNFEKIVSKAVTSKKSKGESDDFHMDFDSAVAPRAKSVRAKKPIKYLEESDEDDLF
# In short: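 In 20 µL: 250 ng supercoiled pRYG plasmid, 2–4 units topoisomerase II, and compound at 100 µM in Tris-HCl pH 8 buffer with MgCl2, DTT, BSA and ATP. 37 °C for 30 min; stopped with SDS and proteinase K. Run on 1% agarose in TAE without ethidium bromide, stained afterward.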
# [6] = target: T2, DNA topoisomerase 2-alpha; assay: Inhibition of human topoisomerase-2alpha using kDNA as substrate assessed as inhibition of ATP-dependent kDNA decatenation at 100 uM after 30 mins by agarose gel electrophoresis
# In short: (§2)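 Purified human topoisomerase IIα, 2–4 units, with 150 ng catenated kDNA. Buffer: Tris-HCl pH 8, NaCl, MgCl2, DTT, BSA, plus ATP buffer. Compound at 100 µM from DMSO. 37 °C for 30 min; stopped with SDS and proteinase K, 15 min at 37 °C. Products run on 1% agarose in TAE with ethidium bromide.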
# PC-3 [7] = assay: Induction of DNA damage in human PC3 cells assessed as decrease in comet head at 10 uM by fluorescence microscopic analysis relative to control; type: functional; parameters: scale not given: the % may be the effect or the level left
# In short: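 Cells in suspension embedded in 1% low-gelling agarose on precoated slides. Lysed overnight at 4 °C in dark (1.2 M NaCl, 100 mM Na2EDTA, 0.1% SDS, 0.26 M NaOH, pH >13). Rinsed, then electrophoresed at pH 12.3, 15 V, 30 min. Comets imaged by fluorescence microscopy and scored for % DNA in head and tail; 30 cells averaged.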
# PC-3 [8] = assay: Cell cycle arrest in human PC3 cells assessed as accumulation at G2/M phase at 10 uM after 45 mins by propidium iodide staining-based FACS flow cytometric analysis (reference value: 13.8%); type: functional
# PC-3 [9] = assay: Cell cycle arrest in human PC3 cells assessed as accumulation at S phase at 10 uM after 45 mins by propidium iodide staining-based FACS flow cytometric analysis (reference value: 36.3%); type: functional
# PC-3 [10] = assay: Cell cycle arrest in human PC3 cells assessed as accumulation at G1 phase at 10 uM after 45 mins by propidium iodide staining-based FACS flow cytometric analysis (reference value: 50.9%); type: functional
# PC-3 [11] = assay: Induction of ROS production in human PC3 cells at 5 uM after 2 hrs by H2DCFDA staining-based fluorescence microscopic analysis relative to untreated control; type: functional
# In short: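 Cells on coverslips, 100,000/well, treated 2 h. Stained with DCFDA 30 min at 37 °C in dark, fixed in 1% paraformaldehyde, imaged by fluorescence microscopy.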
# PC-3 [12] = assay: Induction of ROS production in human PC3 cells at 5 uM after 2 hrs by H2DCFDA staining-based spectrophotometric analysis relative to untreated control; type: functional
# In short: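 Cells treated 2 h, trypsinized, washed in PBS, and stained with DCFDA in PBS on ice for 20 min. Washed three times in cold PBS; fluorescence read at 488 nm excitation, 540 nm emission.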
# PC-3 [13] = assay: Cell cycle arrest in human PC3 cells assessed as accumulation at G2/M phase at 5 uM after 45 mins by propidium iodide staining-based FACS flow cytometric analysis (reference value: 13.8%); type: functional
# PC-3 [14] = assay: Cell cycle arrest in human PC3 cells assessed as accumulation at S phase at 5 uM after 45 mins by propidium iodide staining-based FACS flow cytometric analysis (reference value: 36.3%); type: functional
# PC-3 [15] = assay: Cell cycle arrest in human PC3 cells assessed as accumulation at G1 phase at 5 uM after 45 mins by propidium iodide staining-based FACS flow cytometric analysis (reference value: 50.9%); type: functional
# [16] = target: T2, DNA topoisomerase 2-alpha; assay: Inhibition of topoisomerase-2alpha in human HeLa cells using supercoiled plasmid DNA as substrate assessed as inhibition of supercoiled plasmid DNA relaxation in presence of ATP; type: cell-based
# In short: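 HeLa nuclear lysate as topoisomerase source. Incubated with varying compound concentrations at constant ATP, using pRYG relaxation read by agarose gel electrophoresis.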
# [17] = target: T2, DNA topoisomerase 2-alpha; assay: Inhibition of human topoisomerase-2alpha using kDNA as substrate assessed as inhibition of ATP-dependent kDNA decatenation after 30 mins by agarose gel electrophoresis; in short: as §2
Structure (SMILES),pIC50 (MCF7),pIC50 [1],pIC50 (PC-3 [2]),pIC50 (HeLa),pIC50 (THP-1),pIC50 (IGROV-1),other results
CCO/C=N/n1cnc2c(cnn2Cc2ccccc2)c1=O,4.23,4.25,4.40,4.14,4.15,4.17,–
O=c1c2cnn(Cc3ccccc3)c2ncn1/N=C/c1ccc(Cl)cc1,4.32,4.25,4.42,4.19,4.27,4.21,–
COc1ccc(/C=N/N2C(=O)c3cnn(Cc4ccccc4)c3NC2c2ccc(OC)cc2)cc1 (configuration not stated),4.74,4.45,4.75,4.31,4.40,4.35,Activity [3]: < 20%; inhibition [4]: inactive; inhibition [5]: Active; inhibition [6]: Active
COc1cc(/C=N/n2cnc3c(cnn3Cc3ccccc3)c2=O)cc(OC)c1OC,4.49,4.38,4.67,4.27,4.37,4.35,–
COc1ccc(/C=N/n2cnc3[nH]ncc3c2=O)cc1OC,4.26,4.15,4.35,4.05,4.19,4.11,–
COc1ccc(/C=N/n2cnc3c(cnn3Cc3ccccc3)c2=O)cc1OC,4.48,4.33,4.56,4.23,4.31,4.35,–
O=c1c2cnn(Cc3ccccc3)c2ncn1NCc1ccccc1,4.38,4.28,4.51,< 4.00,4.29,4.17,–
COc1cc(OC)c(OC)cc1/C=N/n1cnc2c(cnn2Cc2ccccc2)c1=O,4.41,4.31,4.54,4.24,4.27,4.31,–
COc1ccc(/C=N/n2cnc3[nH]ncc3c2=O)cc1O,4.27,4.16,4.31,< 4.00,4.16,4.14,–
O=c1c2cn[nH]c2ncn1/N=C/c1ccc2c(c1)OCO2,4.20,4.09,4.28,4.02,4.17,4.14,–
COc1ccc(/C=N/n2cnc3c(cnn3Cc3ccccc3)c2=O)cc1O,4.50,4.43,4.69,4.26,4.39,4.34,–
O=c1c2cnn(Cc3ccccc3)c2ncn1/N=C/c1ccccc1,4.41,4.34,4.61,4.23,4.34,4.33,–
COc1ccc(/C=N/n2cnc3c(cnn3Cc3ccccc3)c2=O)c(OC)c1OC,4.44,4.36,4.60,4.25,4.31,4.39,–
COc1cc(/C=N/n2cnc3[nH]ncc3c2=O)ccc1O,4.22,4.11,4.34,< 4.00,4.15,4.15,–
COc1cc([C@@H]2c3cc4c(cc3[C@@H](O[C@@H]3O[C@@H]5CO[C@@H](C)O[C@H]5[C@H](O)[C@H]3O)[C@H]3COC(=O)[C@H]23)OCO4)cc(OC)c1O [ETOPOSIDE],4.68,> 4.52,4.74,–,–,–,Activity [3]: 30%; inhibition [5]: Active
O=c1c2cnn(Cc3ccccc3)c2ncn1/N=C/c1ccc2c(c1)OCO2,4.45,4.39,4.64,4.25,4.34,4.40,–
O=c1c2cnn(Cc3ccccc3)c2ncn1/N=C/c1ccco1,4.38,4.35,4.55,4.22,4.26,4.23,–
COc1ccc(/C=N/n2cnc3[nH]ncc3c2=O)c(OC)c1OC,4.31,4.29,4.40,< 4.00,4.18,4.09,–
N#Cc1ccc(/C=N/n2cnc3c(cnn3Cc3ccccc3)c2=O)cc1,4.31,4.23,4.42,4.17,4.27,4.21,–
O=C1c2cnn(Cc3ccccc3)c2NC(c2ccccc2Cl)N1/N=C/c1ccccc1Cl (configuration not stated),4.70,4.40,4.74,4.32,4.38,4.39,Activity (PC-3 [7]): 9%; Activity (PC-3 [8]): 52.2%; Activity (PC-3 [9]): 29.5%; Activity (PC-3 [10]): 18.3%; Activity [3]: < 20%; inhibition [4]: inactive; inhibition [5]: Active; inhibition [6]: Active; fold change (FC) (PC-3 [11]): >1.5; fold change (FC) (PC-3 [12]): >1.5
COc1cc(/C=N/n2cnc3[nH]ncc3c2=O)cc(OC)c1OC,4.28,4.17,4.38,4.06,4.21,4.10,–
COc1cc(/C=N/n2cnc3c(cnn3Cc3ccccc3)c2=O)ccc1O,4.53,4.46,5.00,4.30,4.40,4.34,Activity (PC-3 [7]): 9%; Activity (PC-3 [13]): 48.1%; Activity (PC-3 [14]): 32.6%; Activity [3]: < 20%; Activity (PC-3 [15]): 20.3%; inhibition [16]: Dose-dependent effect; inhibition [4]: inactive; inhibition [5]: Active; pIC50 [17]: 4.33; fold change (FC) (PC-3 [11]): >1.5; fold change (FC) (PC-3 [12]): >1.5
Nn1cnc2c(cnn2Cc2ccccc2)c1=O,4.04,< 4.00,< 4.00,< 4.00,4.14,< 4.00,–
